Ecoli tolC: growth inhibitors of E. coli BW25113 tolC mutant; OD615; growth inhibition, % at 10 µM (by protocol); 65,000 tested, 2.2% active;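 active = growth inhibition at or above a cutoff equal to the mean over every tested compound plus 3 SD, cut at about 60% in these data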;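 also: growth measured after 20 h incubation at 37 °C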
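Test system: tolC-deleted E. coli BW25113; medium: LB with kanamycin 50 µg/mL; compound: single-point testing at 10 µM; incubation: 20 h compound exposure of bacteria at 37 °C; signal: OD at 615 nm; evaluation: growth inhibition in percent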
BAP1 block: blocks human BAP1 ubiquitin-AMC hydrolysis | calls only at 20 µM | recombinant BAP1, Ub-AMC hydrolysis fluorescence kinetic; stronger effect = lower value | AID 436 | 72,000 tested, 0.48% active;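 active = activity remaining at or below 50% of control, provided the compound also passes the data quality filters; inactive = the rest, including low values that fail the filters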
Hsp90 block: displaces geldanamycin probe from tumor Hsp90; P07900; NCI-N417 lysate Hsp90, Cy3B-geldanamycin FP displacement; inhibition, % at 30 µM; 64,000 tested, 0.35% active; AID 429;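 active = inhibition above 50%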
E coli RNAP: Escherichia coli RNA polymerase inhibition; P0A8V2; inhibition, %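 (tested at 10 µM)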; AID 559; 62,000 tested, 0.2% active; E. coli RNA polymerase, fluorescence transcription assay; in the data active = inhibition above about 20%
Target sequence (P0A8V2 whole entry, looked up): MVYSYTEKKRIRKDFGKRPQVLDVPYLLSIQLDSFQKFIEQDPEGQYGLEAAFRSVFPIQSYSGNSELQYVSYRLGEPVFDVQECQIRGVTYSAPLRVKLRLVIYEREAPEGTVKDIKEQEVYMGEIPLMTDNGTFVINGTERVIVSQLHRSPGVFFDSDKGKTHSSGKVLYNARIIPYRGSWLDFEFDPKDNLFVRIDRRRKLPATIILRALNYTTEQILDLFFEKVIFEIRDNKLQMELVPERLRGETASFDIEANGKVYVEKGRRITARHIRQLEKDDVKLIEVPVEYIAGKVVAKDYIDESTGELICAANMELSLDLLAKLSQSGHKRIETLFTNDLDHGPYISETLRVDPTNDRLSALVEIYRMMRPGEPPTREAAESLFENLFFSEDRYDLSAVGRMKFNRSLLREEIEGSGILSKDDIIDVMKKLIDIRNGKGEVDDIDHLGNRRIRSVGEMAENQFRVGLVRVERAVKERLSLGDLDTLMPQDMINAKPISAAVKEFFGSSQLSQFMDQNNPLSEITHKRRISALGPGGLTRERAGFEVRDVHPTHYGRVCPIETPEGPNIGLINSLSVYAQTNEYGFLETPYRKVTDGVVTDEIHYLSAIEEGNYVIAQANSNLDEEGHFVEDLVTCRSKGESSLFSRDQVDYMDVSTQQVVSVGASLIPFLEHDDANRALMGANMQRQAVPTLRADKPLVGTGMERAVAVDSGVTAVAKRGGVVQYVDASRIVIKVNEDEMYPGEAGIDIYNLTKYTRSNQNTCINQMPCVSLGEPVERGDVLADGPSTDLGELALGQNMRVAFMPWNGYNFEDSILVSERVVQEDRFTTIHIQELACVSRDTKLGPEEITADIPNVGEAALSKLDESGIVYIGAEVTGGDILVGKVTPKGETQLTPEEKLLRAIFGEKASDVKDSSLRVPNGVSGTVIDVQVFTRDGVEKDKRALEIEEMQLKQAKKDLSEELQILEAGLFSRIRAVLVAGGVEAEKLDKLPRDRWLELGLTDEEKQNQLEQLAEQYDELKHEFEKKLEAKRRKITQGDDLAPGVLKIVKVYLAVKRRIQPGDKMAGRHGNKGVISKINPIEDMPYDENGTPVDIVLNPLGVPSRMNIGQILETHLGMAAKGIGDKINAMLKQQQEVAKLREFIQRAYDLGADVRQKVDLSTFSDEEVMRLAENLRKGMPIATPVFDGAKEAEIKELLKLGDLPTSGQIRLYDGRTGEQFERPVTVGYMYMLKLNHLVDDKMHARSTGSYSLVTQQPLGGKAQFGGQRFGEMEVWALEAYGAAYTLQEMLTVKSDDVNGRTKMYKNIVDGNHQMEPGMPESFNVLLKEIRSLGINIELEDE
MKP-1 inh: inhibitors of human MKP-1 phosphatase | recombinant MKP-1, OMFP hydrolysis fluorescence | 65,000 tested, 0.15% active | inhibition, %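 (compounds tested at a single concentration somewhere between 10 and 100 µM)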 | P28562;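 active = inhibition above about 50%, limit read from the data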
Cdc25B inh: inhibitors of human Cdc25B phosphatase; recombinant Cdc25B, OMFP fluorescence Ex485/Em525; AID 368; inhibition, %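 (compounds tested at 10 µM final in the well)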; P30305; 65,000 tested, 0.1% active; in the data active = inhibition above about 50%
Numbers stand for hits; – = inactive; ? = inconclusive; · = no result shown. Only some compounds are listed: those with a hit (about 2.9% of all), similar ones and a draw of the others.

SMILES | Ecoli tolC | BAP1 block | Hsp90 block | E coli RNAP | MKP-1 inh | Cdc25B inh
CCOC(=O)c1ccc(-n2c(C)nc3ccccc3c2=O)cc1 | – | – | – | – | – | –
Cc1nc(-c2coc3c(C)c(O)ccc3c2=O)cs1 | · | – | · | · | · | ·
CC(=O)/C(C#N)=C1\NC(=O)C(Cc2ccccc2Cl)S1 (stereo not drawn) | – | – | – | 32.0 | – | –
NC(=O)c1oc2ccccc2c1NC(=O)c1nc2ccccc2s1 | – | – | – | – | – | –
Oc1ccc(C=Nc2cccc3ncccc23)c(O)c1 | – | – | – | – | – | –
CC1CC(C)CN(S(=O)(=O)c2ccc(C(=O)Nc3nnc(-c4cccs4)o3)cc2)C1 (stereo not drawn) | 99 | – | – | – | – | –
Cc1ccc(C)c(C(=O)N(Cc2nc(-c3ccc(Cl)cc3)no2)C(C)C)c1 | 76.8 | – | – | – | – | –
Cc1ccc2[nH]c(=O)c(C(c3nnnn3C(C)(C)C)N(Cc3ccco3)CC3CCCO3)cc2c1 (stereo not drawn) | – | – | – | – | – | –
COc1ccc2c(c1)sc1nc(-c3ccccc3)cn12 | 99.3 | · | – | – | – | –
CCOC(=O)Cc1ccc(NS(=O)(=O)c2ccc(SC)cc2)cc1 | 70 | – | – | – | – | –
CCCc1nc(SCC(=O)N2CCCc3ccccc32)c2c(=O)n(C)c(=O)n(C)c2n1 | 78 | – | – | – | – | –
CCCCCCOC(=O)C(C#N)c1nc2ccccc2nc1N1CCN(C)CC1 (stereo not drawn) | 100.0 | – | – | – | – | –
CCOC(=O)c1cnc(SC2CCc3ccccc3C2=O)nc1N (stereo not drawn) | – | – | 56 | – | – | –
Cc1onc(-c2ccccc2)c1C(=O)Nc1nc2c(s1)CCCC2 | – | – | – | – | – | –
N#CCSc1nc2c(cc1C#N)CCCCCC2 | – | – | – | – | – | –
COc1ccc(-c2noc(C)c2-c2ccc3ccccc3n2)c(O)c1 | 96.2 | – | – | · | – | –
N#CCSc1nc2c(c(C3CC=CCC3)c1C#N)CCC2 (stereo not drawn) | 67 | – | – | – | – | –
Cc1onc(-c2ccccc2Cl)c1C(=O)Nc1sc2c(c1C#N)CCC2 | 83 | – | – | – | – | –
O=C1c2ccccc2-c2oc(=O)c3ccccc3c21 | · | – | · | · | · | ·
COc1ccc(NC(=O)C(C(C)C)N2C(=O)c3ccccc3C2=O)c(OC)c1 (stereo not drawn) | · | – | · | · | · | ·
Cc1ccc(NC(=O)Cn2cnc3c(cnn3C(C)(C)C)c2=O)cc1 | – | – | – | 22 | – | –
CCOc1ccccc1NS(=O)(=O)c1ccc(Br)s1 | – | – | – | – | – | –
Cc1ccc(C)c(S(=O)(=O)C(C#N)c2nc3ccccc3nc2N2CCOCC2)c1 (stereo not drawn) | 70 | – | – | – | ? | –
CCOc1cc(-c2c(C#N)c(=O)[nH]c3c2c(C)nn3-c2ccc(F)cc2)ccc1O | 97 | – | – | – | – | –
Clc1ccccc1OCc1nnc(-c2ccccc2Br)o1 | 72.5 | · | – | – | – | –
SMILES | Ecoli tolC | BAP1 block | Hsp90 block | E coli RNAP | MKP-1 inh | Cdc25B inh
CCc1c(C)nc2cc(-c3cc(OC)cc(OC)c3)nn2c1N1CCCC1 | 75 | · | – | – | – | –
COc1ccc(CNC(=O)CCc2nc(-c3ccccc3F)no2)c(OC)c1 | – | – | – | – | – | –
Cc1ccc(S(=O)(=O)Nc2cccc3ncccc23)s1 | 100 | – | – | – | – | –
COc1ccccc1-c1noc(CCC(=O)Nc2cccc(C(F)(F)F)c2)n1 | 64.9 | – | – | – | – | –
COc1cc(N(C)C)c([N+](=O)[O-])cc1C(=O)NCCN1CCN(c2ccccc2)CC1 | · | – | · | · | · | ·
N#Cc1nc(COc2ccc(F)cc2)oc1N1CCN(Cc2ccccc2)CC1 | 65 | – | – | – | – | –
O=C(Nc1cccc(C(F)(F)F)c1)c1cc([N+](=O)[O-])ccc1Cl | · | – | · | · | · | ·
CCCCCCC(=O)N1CCC(c2nc3c(nnn3Cc3ccccc3Cl)c(=O)[nH]2)CC1 | 100 | – | – | – | ? | –
CCOCCOC(=O)C1=C(C)NC(=O)NC1c1ccc(C)cc1 (stereo not drawn) | · | – | · | · | · | ·
CCSC(C)CC1C/C(=N/O)c2c(CC)noc2C1 (stereo not drawn) | 61.1 | – | – | – | – | –
COc1ccc(OC)c(NCC(O)Cn2c3ccc(Br)cc3c3cc(Br)ccc32)c1 (stereo not drawn) | · | – | · | · | · | ·
O=C(Nc1ccc(F)cc1)N1CCC(c2nc3c(nnn3Cc3cccc(Cl)c3)c(=O)[nH]2)CC1 | 100 | – | – | – | ? | –
COC(=O)c1cc2cc(OC)ccc2oc1=O | · | – | · | · | · | ·
O=C(c1cc2n(n1)C(C(F)(F)F)CC(c1ccc(Br)cc1)N2)N1CCOCC1 (stereo not drawn) | · | – | · | · | · | ·
CCCc1nc(SCC(=O)N2CCC(Cc3ccccc3)CC2)c2c(=O)n(C)c(=O)n(C)c2n1 | 75 | – | – | – | – | –
CCOC(=O)c1cc(C)n(Cc2ccccc2)c1C | – | – | – | – | – | –
C=CCN(CC=C)c1nc2ccccc2nc1C(C#N)C(=O)OCCOC (stereo not drawn) | – | – | – | – | – | –
CCOc1ccc(NCC(=O)Nc2ccc(C)cc2C)cc1 | – | – | 52.1 | – | – | –
CCCCCCOC(=O)C(C#N)c1nc2ccccc2nc1N1CCCCC1 (stereo not drawn) | – | – | – | – | – | –
Cc1cccc(-c2noc(CN(C(=O)c3ccc4c(c3)OCO4)C(C)C)n2)c1 | – | – | – | – | – | –
CN1CCN(C(=O)c2ccc3c(c2)N(Cc2ccc(Cl)cc2)C(=O)c2ccccc2S3=O)CC1 (stereo not drawn) | – | – | – | – | – | –
C=CCn1c(SCC(=O)c2ccc(O)c(O)c2)nnc1-c1ccccc1OC | · | – | 71.0 | – | – | –
CC(NC(=O)c1ccc2c(c1)OCO2)C1CCCO1 (stereo not drawn) | – | · | · | – | 56 | –
c1ccc(-c2nc(NCC3CCCO3)c3ccccc3n2)nc1 (stereo not drawn) | – | – | – | · | – | –
CC(C(=O)NCc1cccs1)n1cccc1 (stereo not drawn) | – | – | – | – | – | –
SMILES | Ecoli tolC | BAP1 block | Hsp90 block | E coli RNAP | MKP-1 inh | Cdc25B inh
CC1Cc2ccccc2N1C(=O)Cn1c(=O)oc2cc(S(=O)(=O)NC3CCCC3)ccc21 (stereo not drawn) | 73.8 | – | – | – | – | –
Cc1ccc(NC(=O)N2CCC(c3nc4c(nnn4Cc4cccc(Cl)c4)c(=O)[nH]3)CC2)cc1 | 99 | – | – | – | – | –
Brc1ccccc1Cn1c(-c2cncs2)nc2ccccc21 | 62.4 | – | – | – | – | –
COc1ccc(NC(=NS(=O)(=O)c2ccc(C)cc2)c2ccccc2)cc1 | · | – | · | · | · | ·
Cc1cc(=O)[nH]c(SCC(=O)Nc2nc(-c3ccccc3)cs2)n1 | 69.5 | – | – | – | – | –
CCC(=O)Nc1nnc(-c2ccco2)o1 | – | – | – | – | – | –
CCOC(=O)c1sc2nc(NC(=O)c3cccs3)sc2c1C | – | – | 63 | – | – | –

Assay outcomes from PubChem BioAssay.
